Screens: PubChem BioAssay, Broad Institute
PGC1a acetyl inh – lowers PGC1a acetylation signal in U2OS cells | AlphaScreen anti-acetyl-lysine; with virally co-expressed GCN5 acetyltransferase | inhibition, % at 15.6 µM | 350,000 compounds, 0.17% hits | AID 651687;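 active means every replicate shows inhibition of at least 40%; inconclusive means mean inhibition at least 40% but some replicate below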;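 further: 0% = neutral control wells and 100% = positive control wells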
FN deposition inh – fibronectin deposition inhibition; AH1F fibroblasts, Alexa488-fibronectin deposition fluorescence, overnight; inhibition, % at 12.6 µM; 350,000 compounds, 0.086% hits;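 active means mean inhibition across replicates of 30% or more, regardless of how many single replicates reach that level; inconclusive means mean under 30% yet at least half of replicates reach 30%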;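 further: positive control wells lacked labelled fibronectin entirely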
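Test system: AH1F fibroblast monolayer depositing Alexa488-labelled fibronectin into matrix. Input: 10000 cells per well. Technique: fluorescence, ex 485 nm, em 525 nm. Buffer or medium: DMEM plus 2% serum, read in PBS. Timing: 1 h cell adhesion before compound, then overnight fibronectin incubation. Compound: single dose, pinned. Read-out basis: inhibition from reduced deposited-fibronectin fluorescence.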
EWS-Fli block – EWS/Fli transcriptional activity inhibition. A673 NR0B1-luciferase reporter, viability-normalised. inhibition, % at 12.6 µM. 350,000 compounds, 0.67% hits;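 active means mean inhibition of at least 50% after viability correction, with every replicate also passing that limit; inconclusive means mean reaches 50% but only one of two replicates passes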;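 further: firefly luciferase signal divided by Alamar Blue viability fluorescence both relative to DMSO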
CFTR F508del cor – CFTR F508del correction in bronchial cells; CFBE cells, YFP halide quenching; stimulated with forskolin plus potentiator P3; % fluorescence drop versus neutral controls; AID 720511; 350,000 compounds, 0.36% hits; activity (quench increase), % at 7.58 µM;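 active means mean added fluorescence quench of at least 8% versus neutral control, with both replicates also reaching 8%; inconclusive means only one of the mean or replicate conditions met; inactive means mean below 8% and not both replicates reaching 8%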;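 further: cells transiently co-express mutant CFTR-F508del with the halide-sensitive YFP; corrector assay measuring rescue of mutant channel to the surface after 24 h compound exposure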
HIV Env fusion – HIV envelope-mediated fusion inhibition; 360,000 compounds, 1.1% hits; HeLa-JRFL Env/CEM21 cell fusion, luciferase; inhibition, % at 12.3 µM;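 active means mean replicate inhibition score of at least 50 and every replicate individually at or above 50; inconclusive means only one of the two criteria met; inactive means mean below 50 and not all replicates reaching 50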;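 further: 0% = plate neutral controls and 100% = maraviroc near 300 nM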
PAX8 inh HTS – PAX8 transcriptional activity inhibition; 360,000 compounds, 1.2% hits; inhibition, % at 12.6 µM; RMG-I TPO-luciferase reporter, SteadyGlo, 24 h;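 active means mean replicate inhibition at least 60% with every replicate also reaching 60%; inconclusive means only one of the two criteria is met; inactive means mean below 60% and not all replicates reaching 60%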;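 further: luciferase light reporting Pax8 driven TPO promoter activity; plate controls were median of neutral control wells for no effect and mitoxantrone controls for full effect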
* marks the source's active call; other numbers are inactive results; i = inactive; u = inconclusive; x = no result given; [ ] = remark or other dose. The list is not random: actives were taken first. Their share in the collection is about 2.3%.

SMILES	PGC1a acetyl inh	FN deposition inh	EWS-Fli block	CFTR F508del cor	HIV Env fusion	PAX8 inh HTS
COc1ccccc1-c1csc2ncnc(Sc3nnnn3C)c12	-0.8	8.2	9.9	-6.1	44.4	18.4
COc1ccccc1[C@@H]1C(c2ccc(F)cc2)=NN(c2ccccc2)[C@H]1C(=O)N1CCOC1=O	-10.8	-11.5	-1.5	3.2	82.1*	-0.6
c1ccc(Sc2ccccn2)cc1	75.8*	-10.1	-1.7	0.0	1.0	-7.3
COc1cc(/C=C/C(=O)c2ccc3c(c2)OCO3)cc(Cl)c1O	-4.1	6.2	-11.0	9.7*	-5.2	-8.8
C#CCOc1ccc(C2C3=C(COC3=O)Nc3cc4c(cc32)OCO4)cc1OC (stereo not drawn)	x	x	58.4*	-7.5	-184.1	86.1*
CC(=O)Nc1ccc2c(c1)C(=O)N(C)C[C@@H](C)[C@@H](CN(C)C(C)=O)O2	x	-3.4	x	x	x	x
COc1ccccc1CNC(=O)C[C@H]1CC[C@@H](NC(C)=O)[C@@H](CO)O1	5.5	3.0	-0.8	0.1	-15.8[16.7 µM]	1.4
COc1ccc(-c2cc(NC=O)c3ncc(-c4ccc(OC)c(OC)c4)n3c2)cc1OC	-16.9	10.4	43.6	x	11.6	52.6
C[C@H](CO)N1C[C@H](C)[C@H](CN(C)Cc2ccccc2)OCCCC[C@H](C)Oc2ccc(NS(=O)(=O)c3ccc(Cl)cc3)cc2C1=O	-6.9	13.0	8.8	-0.7	21.3[16.7 µM]	65.6*
O=C(Nc1ccccc1F)N1C[C@@H]2[C@H](c3ccccc31)[C@H](CO)N2C(=O)C1CC1	1.9	30.5*	-42.3	-1.7	x	-59.9
CS(=O)(=O)N1CCCCC1c1cc(C(=O)Nc2cccc3c2CCCC3)no1 (stereo not drawn)	-3.0	-3.6	-5.2	2.9	-12.1	19.9
CN(C)C(=O)[C@@H]1[C@@H](CO)[C@@H]2Cn3c(ccc(-c4ccccc4)c3=O)[C@@H]2N1Cc1ccccc1	x	x	42.0	-0.3	x	x
Cc1nc(C(C)N(C)Cc2nc(-c3ccc4c(c3)OCO4)no2)c(C)s1 (stereo not drawn)	97.1*	-7.9	-30.6	2.4	-0.2	-91.6
C[C@H](CO)N1C[C@H](C)[C@@H](CN(C)Cc2ccc3c(c2)OCO3)Oc2ccc(NC(=O)Cn3cnnn3)cc2CC1=O	-2.5	x	-3.5	-2.1	1.1[16.7 µM]	-6.2
CCCC(=O)Nc1ccc2c(c1)C(=O)N(C)C[C@@H](OC)[C@H](C)CN(CC1CCCC1)[C@@H](C)CO2	0.7	-11.5	-0.2	-1.0	-13.8[16.7 µM]	x
Cc1ccc(-c2cnc3c(c2)C(=O)N([C@@H](C)CO)C[C@@H](C)[C@H](CN(C)CC2CCCCC2)O3)cc1	-14.4	x	4.5	1.1	x	x
COc1ccccc1NC(=O)N1CCCCN2[C@H](C1)[C@@H](c1ccc(-c3cccc(C#N)c3)cc1)[C@@H]2CO	-15.4	5.8	9.4	-1.3	x	83.4*
Cn1c(=O)c(NC2CCCCC2)c2c3c(cccc31)C(=O)c1ccccc1-2	-3.5	-13.8	-14.0	16.0*	4.0	15.9
Cc1cccc(NC(=O)C2C(c3ccccc3)C2(Cl)Cl)c1 (stereo not drawn)	x	8.8	-13.8	2.6	11.0	2.2
COc1ccc(N(CC(=O)NCCSC2CCCCC2)S(=O)(=O)c2ccccc2)c(OC)c1	x	-8.2	6.5	0.4	64.1*	16.5
COc1ccccc1C#Cc1ccc([C@H]2[C@@H](CO)N(C(=O)C3CCCCC3)[C@H]2C#N)cc1	-4.5	-1.4	17.8	-3.2	-1.7[16.7 µM]	90.3*
COc1cc(-c2cnc3c(NC=O)cc(-c4ccsc4)cn23)cc(OC)c1OC	0.5	-0.6	56.0*	-2.8	-94.1	x
C=C1C(=O)[C@]23C[C@H]1CCC2[C@@]1(C)C(C[C@@H]3O)[C@](C)(C(=O)OC)CC[C@@H]1O (stereo partly drawn)	92.5*	-1.3	59.5*	-22.5	21.6	107.9*
CCC(=O)N1CC2(C1)CN(C(=O)Nc1ccccc1F)[C@@H](CO)c1[nH]c3cc(OC)ccc3c12	-4.3	x	9.8	-2.1	x	x
Cc1ccc(-c2c[n+](CC(=O)c3ccc(Br)cc3)c3n2CCCCC3)cc1	13.0	4.2	47.5	2.5	35.4	97.9*
SMILES	PGC1a acetyl inh	FN deposition inh	EWS-Fli block	CFTR F508del cor	HIV Env fusion	PAX8 inh HTS
c1cc(-c2nnc3sc(C4CCCCC4)nn23)ccn1	24.4	0.0	x	x	62.6*	x
CCCC[C@@]1(C2CCCC2)Cc2cc(OCC(=O)O)c(Cl)c(Cl)c2C1=O	95.0*	-9.1	12.0	-0.9	-42.0	29.0
CCC1(C)Cc2ccccc2-c2nc[nH]c(=O)c21 (stereo not drawn)	10.6	8.8	15.4	8.6*	-0.3	20.0
Cc1ccc(N2C(=O)c3cccc4c([N+](=O)[O-])ccc(c34)C2=O)c2cccnc12	0.4	-2.9	16.6	24.6*	-204.4	14.6
CC(C)NC(=S)N/N=C/c1ccc2c(c1)OCCO2	x	x	82.6*	x	-4.0	-4.2
O=C(NC(=S)Nc1ccccc1N1CCCC1)c1ccc([N+](=O)[O-])cc1	x	-1.4	x	x	-26.2	-7.3
CC1(NC(=O)CC(c2ccccc2)(c2ccccc2)c2ccccc2)CCN(CCCc2ccccc2)C1=O (stereo not drawn)	6.8	-1.6	5.2	-2.4	6.4	65.9*
CNC[C@@H]1Oc2ccc(NS(=O)(=O)c3c(C)noc3C)cc2CC(=O)N([C@@H](C)CO)C[C@H]1C	8.5	3.1	-5.1	0.3	14.9[16.7 µM]	-10.8
Cn1cnc(S(=O)(=O)N2CCN(c3ccccc3)CC2)c1	-5.0	32.7*	2.6	3.0	-3.2	-5.5
Nc1nc(=S)c2ncn(C3OC(CO)C(O)C3O)c2[nH]1 (stereo not drawn)	4.4	6.0	12.1	-2.8	14.9	24.6
COc1ccc2c3c([nH]c2c1)[C@@H](CO)N(S(=O)(=O)c1cn(C)cn1)CC31CCN(CC2CCCCC2)CC1	-13.2	-7.0	-16.8	8.6*	x	-20.5
Cc1ccc(NC(=O)Cn2c(=O)cnc3ccccc32)cc1S(=O)(=O)N1CCCCC1	0.1	1.0	7.4	2.0	8.3	12.4
CN(C)CC#Cc1cccc(-c2nc(C(=O)N[C@@H]3CCN(Cc4ccccc4)C3)cc3c2[C@@H](CCO)N(S(=O)C(C)(C)C)C3)c1 (stereo partly drawn)	-10.6	x	-13.6	-0.3	x	1.5
CC(=O)O[C@H]1CC[C@@]2(C)C(=CC[C@H]3[C@@H]4CC[C@H](C5(C)OCCO5)[C@@]4(C)CC[C@@H]32)C1	6.6	x	x	x	x	x
Cc1noc(C)c1S(=O)(=O)N(C)C[C@H]1Oc2ccc(NC(=O)Nc3ccccc3)cc2CC(=O)N([C@H](C)CO)C[C@@H]1C	11.0	x	-1.6	2.4	-25.6[16.7 µM]	u
Cc1cc(NC(=O)CCNS(=O)(=O)c2cc(Br)cnc2N)ccc1Br	5.0	-4.7	x	x	58.9*	x
CC(C)CC#Cc1ccc([C@@H]2[C@H](CO)N3CCCCN(C(=O)NC4CCCC4)C[C@@H]23)cc1	-27.2	x	22.5	3.7	x	15.5
